# OX1R antag-1: human HCRTR1 antagonism. inhibition, % at 5 µM. CHO/OX1R cells, Fluo-8 calcium fluorescence, orexin A. actives 0.43% (n = 330,000). O43613;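 active means inhibition above its plate's threshold, mean inhibition of all tested compounds on the plate plus 3 SD, cut at about 37% in these data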;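 further: 0% = orexin A challenge wells and 100% = SB-334867-A antagonist wells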
# Target sequence (O43613 whole entry, looked up): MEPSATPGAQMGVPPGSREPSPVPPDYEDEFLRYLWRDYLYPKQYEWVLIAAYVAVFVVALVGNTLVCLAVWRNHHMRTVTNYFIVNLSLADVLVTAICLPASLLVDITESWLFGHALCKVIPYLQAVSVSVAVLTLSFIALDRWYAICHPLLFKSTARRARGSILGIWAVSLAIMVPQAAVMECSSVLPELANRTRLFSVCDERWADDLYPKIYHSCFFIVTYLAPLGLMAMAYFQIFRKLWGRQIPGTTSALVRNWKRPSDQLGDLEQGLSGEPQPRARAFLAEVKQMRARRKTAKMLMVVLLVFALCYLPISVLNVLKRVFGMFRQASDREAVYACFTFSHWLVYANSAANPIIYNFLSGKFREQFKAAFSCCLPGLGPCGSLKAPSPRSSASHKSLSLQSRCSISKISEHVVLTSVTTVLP
# GPR7 antagonist: human neuropeptides B/W receptor 1 antagonism; P48145; GPR7-expressing cells, fluorescence antagonist assay; inhibition, % at 4.4 µM; actives 1.1% (n = 290,000); AID 1861; in the data active means inhibition above about 16%, passing the limit was not always enough;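 further: cells stimulated with the agonist NPW; 0% = agonist with vehicle and 100% = vehicle without agonist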
# TAAR1 antagonist: antagonists of human TAAR1. Q96RJ0. actives 1.5% (n = 360,000). inhibition, % at 3 µM. CHO RD-HGA16 TAAR1, Fluo-8 calcium fluorescence, antagonist;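 active means inhibition above a per-plate cutoff, the mean inhibition of test compounds on that plate plus 3 SD, cut at about 49% in these data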;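 further: 0% = DMSO plus EC80 beta-PEA response and 100% = DMSO alone without agonist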
#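 System: RD-HGA16 CHO cells with stable hTAAR1 and Gα16 | Probe or stimulus: EC80 β-phenethylamine stimulus | Dosing: 3 µM, single point | Times: Dye loading 75 min at 37 °C, then 30 min room temperature | Measured by: Fluo-8 calcium-sensitive fluorescence | Read-out basis: % inhibition of agonist calcium response | Replicates: n of 1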
# TAAR1 agonist: human TAAR1 agonism; CHO RD-HGA16 TAAR1, Fluo-8 calcium fluorescence; vehicle wells 0%, saturating PEA agonist 100%; activation, % at 3 µM; actives 0.99% (n = 360,000); AID 624467;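 active means activation above the mean activation of all test compounds in the run plus 3 SD, cut at about 38% in these data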
#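 test system = CHO RD-HGA16 cells carrying human TAAR1 plus Gα16 | schedule = 17-24 h seeding, 75 min 37 °C dye, 30 min RT | compound dosing = 3 µM single concentration | control set = DMSO and PEA EC100 | replicates = n 1 | signal = Fluo-8 fluorescence, 5 s baseline then 140 s kinetic read | measure = percent activation vs PEA EC100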
# OX1R antag-2: OX1R (human) antagonism | actives 1.8% (n = 330,000) | OX1R-expressing cells, FRET antagonist read-out | AID 485270 | inhibition, % at 6.6 µM; in the data active means inhibition mostly above about 38%, no sharp cut-off; inactive means mostly below about 40%;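 further: 0% = agonist challenge alone and 100% = reference antagonist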
# CHO parental Ca: counter-screen: ATP calcium response change in parental CHO cells; parental CHO-K1, ATP-induced calcium, Fluo-8 fluorescence; inhibition, % at 5.6 µM; actives 0.63% (n = 330,000);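 active means inhibition above that plate's mean sample inhibition plus 3 SD, cut at about 26% in these data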;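 further: 0% = ATP-challenged DMSO wells and 100% = DMSO wells without ATP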
#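 Assay system: parental CHO cells; Read-out basis: percent inhibition of ATP-evoked calcium rise, normalized to controls; Benchmarks: ATP and no-ATP DMSO wells; Compound dosing: single nominal dose of 5.6 µM per compound; Signal: Fluo-8 calcium dye fluorescence; Also added: ATP as calcium-mobilizing challenge; Repeats: singlicate.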
# * hit, by the source's call; . = no result shown; ! = repeats disagree. Compounds with a hit are over-represented: about 4.5% of the library has one in this group of screens.
SMILES,OX1R antag-1,GPR7 antagonist,TAAR1 antagonist,TAAR1 agonist,OX1R antag-2,CHO parental Ca
COC(=O)[C@]12CCCCC=C1N(CCc1ccc(OC)c(OC)c1)C(=O)[C@H](CC(=O)NCc1cccc(C(F)(F)F)c1)C2,.,.,49*,5,.,.
Cc1cc(C)cc(N/C(N)=N/c2nc(C)cc(C)n2)c1,20,-1,24,39*,9,1
COc1ccccc1-c1noc(-c2ccccc2C(=O)Nc2ccccc2)n1,-22,-5,47,22,52,-18
Cn1c(CSc2nc3ccccc3s2)nc2ccccc21,-13,0,9,15,41*,-15
CN1CCCC1=Nc1ccccc1,.,.,-14,1,.,.
COc1cccc(-c2nc(-c3ccc(NC(=O)c4ccncc4)cc3)no2)c1,1,0,37,10,24,7
CC(=O)c1ccc(NC(=O)Nc2ccc(Cl)cc2)cc1,33,18,0,42*,27,-6
Cc1ccc(CNC(=O)C2CCCN(S(=O)(=O)c3cnc[nH]3)C2)cc1 (stereo unspecified),3,-4,-13,1,6,-4
Cc1cccc(C(=O)Nc2oc(-c3ccccc3)cc2C#N)c1,-7,2,49*,5,45,-8
Cc1ccc(C)c(N2CCN(C(=O)CCc3nc(-c4ccccc4C)no3)CC2)c1,-8,.,14,0,18,-32
COCc1cc(N2CCNC[C@@H]2C)ccc1N1CCN(Cc2ccccc2)[C@H](C)C1,.,.,-7,2,.,.
CCC(=O)NC1=C(Cl)C(=O)C(NC(=O)CC)=C(Cl)C1=O,.,-26,50*,46*,.,.
OCCN=c1cc(-c2ccccc2)oc2ccc(Cl)cc12,-38,3,.,.,47*,-17
Cc1cc(C)c2sc(N(CCCN(C)C)C(=O)c3ccc(S(=O)(=O)N4CCc5ccccc5C4)cc3)nc2c1,-3,.,.,.,-1,-15
COc1ccc(NC(=O)C2CCN(c3nc(-c4ccc(OC)cc4)no3)CC2)cc1,1,-13,-4,3,2,-4
COc1cc(/C=C(\C#N)c2nc3ccccc3s2)ccc1OCC(=O)Nc1ccccc1,43,-6,.,.,12,46*
Cc1cc(CN(C)C(=O)c2cc(COc3ccc4ncccc4c3)on2)on1,11,3,-17,4,12,29*
COc1ccc(-[n+]2c(C)cc(/C=C3\Sc4ccccc4N3C)cc2C)cc1,31,31*,62*,32,56*,46*
O=C(/C=C/c1ccc(N2CCC(c3ccccc3)=N2)cc1)c1ccccc1,79*,-17,30,30,8,73*
COCCN(Cc1ccccc1)C(=S)Nc1ccc(OC(F)F)cc1,-9,-1,8,-2,16,-10
O=C(O)c1ccccc1Nc1ccc([N+](=O)[O-])c2nonc12,10,-5,.,.,34*,14
Cc1nc2nc[nH]n2c(=O)c1NS(=O)(=O)c1ccc([N+](=O)[O-])cc1,-8,-18,6,5,44*,-9
O=C(c1[nH]c(C(F)(F)F)nc1-c1ccccc1)N1CCN(c2ncccc2C(F)(F)F)CC1,.,.,3,7,.,.
O=C(c1cc(COc2ccc(F)cc2Cl)on1)N1CCC(OCc2cccnc2)CC1,45*,-6,-10,5,57,61*
Cc1cc(Cl)ccc1C(=O)C1CCCN(C(=O)c2cccc(N3CCCC3=O)c2)C1 (stereo unspecified),-22,-4,0,-1,14,-32
SMILES,OX1R antag-1,GPR7 antagonist,TAAR1 antagonist,TAAR1 agonist,OX1R antag-2,CHO parental Ca
COc1ccc(CC(=O)Nc2nc(-c3ccc(F)c(F)c3)cs2)cc1,-23,4,36,0,13,7
COc1ccccc1CNC(=O)c1cc(-c2ccccc2C)n(CC2CC(c3cccc([N+](=O)[O-])c3)=NO2)n1 (stereo unspecified),-14,.,22,7,24,-14
Cc1c(NC(=O)/C=C/c2cn(-c3ccccc3)nc2-c2ccccc2)c(=O)n(-c2ccccc2)n1C,-14,-7,52*,12,22,-29
CCN1CCN(CCCNC(=O)c2ccc(NC(=O)C3=C(C)OCCS3)cc2)CC1,-24,7,-16,2,-3,-10
O=S(=O)(Nc1ccc2c(c1)OCCO2)c1ccc(F)cc1,-17,-3,15,40*,6,-9
COc1ccc(Br)cc1CNC(=O)c1ccc2c(c1)N(C)CCS2,-24,-2,-2,-1,57*,-17
CC(C)(C)OC(=O)NCCCC[C@@H](C(=O)NCCCCCCCCCCC(=O)N1CCN(C(=O)OC(C)(C)C)CC1)n1cc(CCO)nn1,-24,.,38,14,3,-10
O=C(COC(=O)c1ccc(S(=O)(=O)C(F)F)cc1)Nc1cccnc1Cl,-10,.,5,2,9,8
C=CCCCN(Cc1ccccc1)S(=O)(=O)c1ccccc1Br,27,.,45,5,21,44*
CCN(CC)S(=O)(=O)c1cccc(NC(=O)COC(=O)c2[nH]c(C)c(C(C)=O)c2C)c1,.,.,55*,17,.,.
O=C(NCc1ccccc1)c1cc(C2CCCCN2C(=O)c2ccc3c(c2)CCO3)on1 (stereo unspecified),.,.,-13,0,.,.
O=C(CSc1cn(CCNC(=O)c2ccccc2)c2ccccc12)NCc1ccco1,-11,13,7,2,41*,-14
Clc1ccc(Cn2ncc3c(N4CCN(c5ccccc5)CC4)ncnc32)cc1,.,.,57*,12,.,.
CCN(C(=O)COC(=O)CCCN1C(=O)c2cccc3cccc(c23)C1=O)C1CCS(=O)(=O)C1 (stereo unspecified),-19,.,-14,0,53*,-9
COC(=O)C1=C(C)N(C)C(=NCc2ccc(OC)cc2)NC1c1cccc(F)c1 (stereo unspecified),.,.,-7,4,.,.
C[C@@H]1C=CCCO[C@]12C(=O)N(Cc1ccc(Br)cc1)c1ccccc12,.,.,-9,0,.,.
N#CCC(=O)N/N=C/c1cc(-c2ccccc2)n(-c2ccc(Cl)cc2)c1-c1ccccc1,-19,3,13,-1,104*,-10
COc1ccc(COCC(O)CN2CCC(CN3C(=O)c4cccc5cccc(c45)C3=O)CC2)cc1OC (stereo unspecified),-18,-2,-13,4,49*,-27
COc1ccc(C(=O)Oc2ccc(N(C)S(=O)(=O)c3ccccc3)cc2)cc1[N+](=O)[O-],-16,-4,7,3,12,-11

# Bioassay records as filed in PubChem BioAssay.
